Key:
Thymidine kinase [1] = molecular target: T1, Thymidine kinase (Human herpesvirus 2, UniProt Q6L709); assay: Inhibition of HSV-2 thymidine kinase, 2 uM [3H]thymidine and ATP as phosphate donor; parameters: species or system Human alphaherpesvirus 2
T1 sequence (Q6L709 whole entry): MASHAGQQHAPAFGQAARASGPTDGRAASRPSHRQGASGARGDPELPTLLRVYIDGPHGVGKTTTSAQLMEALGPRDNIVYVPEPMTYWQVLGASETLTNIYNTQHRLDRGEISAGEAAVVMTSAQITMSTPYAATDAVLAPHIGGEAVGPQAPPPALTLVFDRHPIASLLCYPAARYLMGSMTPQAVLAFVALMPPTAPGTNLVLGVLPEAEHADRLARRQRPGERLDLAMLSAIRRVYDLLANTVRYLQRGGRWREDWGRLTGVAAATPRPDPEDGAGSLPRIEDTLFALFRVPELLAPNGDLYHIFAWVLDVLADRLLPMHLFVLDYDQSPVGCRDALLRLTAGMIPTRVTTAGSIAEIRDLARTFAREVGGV
Summary of the method: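 TK purified by affinity column from HSV2-infected HeLa cells. Activity measured by DE-81 filter binding as phosphorylation of limiting 2 µM [3H]TdR with ATP as phosphate donor. Inhibitors were diluted from DMSO stocks, with matching DMSO in controls.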

Thymidine kinase [2] = molecular target: T2, Thymidine kinase (Human alphaherpesvirus 1, UniProt Q9QNF7); assay: Inhibition of HSV-1 thymidine kinase, 1 uM [3H]thymidine and ATP as phosphate donor
T2 sequence (Q9QNF7 whole entry): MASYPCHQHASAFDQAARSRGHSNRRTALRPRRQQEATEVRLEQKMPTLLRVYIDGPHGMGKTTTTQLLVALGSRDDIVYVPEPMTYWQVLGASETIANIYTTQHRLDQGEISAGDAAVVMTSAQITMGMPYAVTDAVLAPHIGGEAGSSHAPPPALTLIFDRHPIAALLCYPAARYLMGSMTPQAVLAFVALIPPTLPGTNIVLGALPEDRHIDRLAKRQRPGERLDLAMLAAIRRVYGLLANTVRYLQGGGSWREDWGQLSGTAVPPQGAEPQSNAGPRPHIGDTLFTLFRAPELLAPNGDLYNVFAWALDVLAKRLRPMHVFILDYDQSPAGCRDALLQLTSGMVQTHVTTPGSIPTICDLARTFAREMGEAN

[3] = Volume of distribution in mice plasma was determined at 40 mg/kg after intravenous administration with saline(pH=11.4) as vehicle; format: ADME, organism-based; parameters: dose 40 mg/kg, route intravenous; details: mouse
Summary of the method: (§1)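 Male CD-1 mice (~25 g) received 40 mg/kg iv via the tail vein, dissolved at 10 mg/mL in saline pH 11.4 or 90% aqueous DMSO. Blood was taken at intervals after decapitation, and plasma was diluted 10-fold. Drug was quantified by C8 reverse-phase HPLC with UV at 275 nm. C0 and ke came from a log-linear fit of all points; t1/2 = ln2/ke and Vd = dose/C0.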

[4] = Half life in mice plasma was determined at 100 mg/kg after intraperitoneal administration with saline(pH=11.4) as vehicle; format: ADME, organism-based; parameters: dose 100 mg/kg, route intraperitoneal; details: mouse, ip
Summary of the method: (§2)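 Male CD-1 mice (~25 g) received 100 mg/kg ip as a solution in saline pH 11.4 or 90% DMSO. Plasma was collected at intervals after decapitation, diluted 10-fold and stored at −21 °C. Drug was measured by C8 reverse-phase HPLC with UV at 275 nm against spiked-plasma standards (0.11–56 µM). C0 and ke came from least-squares regression of the terminal log-linear phase; t1/2 = ln2/ke.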

Mus musculus [5] = assay: Plasma concentration at time-0 was measured in mice at 40 mg/kg after intravenous administration with saline(pH=11.4) as vehicle; format: ADME, organism-based; parameters: dose 40 mg/kg, route intravenous; details: in vivo, pH 11.4, 40 mg/kg, read-out: Co; summary of the method: as §1
Mus musculus [6] = assay: Plasma concentration at time-0 was measured in mice at 100 mg/kg after intraperitoneal administration with saline(pH=11.4) as vehicle; format: ADME, organism-based; parameters: dose 100 mg/kg, route intraperitoneal; details: in vivo, ip, pH 11.4, 100 mg/kg, read-out: Co; summary of the method: as §2
[7] = Half life in mice plasma was determined at 40 mg/kg after intravenous administration with saline(pH=11.4) as vehicle; format: ADME, organism-based; parameters: dose 40 mg/kg, route intravenous; details: mouse; summary of the method: as §1
[8] = Volume of distribution in mice plasma was determined at 40 mg/kg after intravenous administration with 90% DMSO as vehicle; format: ADME, organism-based; parameters: dose 40 mg/kg, route intravenous; details: mouse; summary of the method: as §1
Mus musculus [9] = assay: Plasma concentration at time-0 was measured in mice at 40 mg/kg after intravenous administration with 90% DMSO as vehicle; format: ADME, organism-based; parameters: dose 40 mg/kg, route intravenous; details: in vivo, read-out: Co; summary of the method: as §1
[10] = Half life in mice plasma was determined at 100 mg/kg after intraperitoneal administration with 90% DMSO as vehicle; details: mouse, ip
[11] = Half life in mice plasma was determined at 40 mg/kg after intravenous administration with 90% DMSO as vehicle; format: ADME, organism-based; parameters: dose 40 mg/kg, route intravenous; details: mouse; summary of the method: as §1
Mus musculus [12] = assay: Plasma concentration at time-0 was measured in mice at 100 mg/kg after intraperitoneal administration with 90% DMSO as vehicle; details: in vivo, ip, read-out: Co
Mus musculus [13] = assay: Plasma concentration at time-0 was measured in mice at 100 mg/kg after intraperitoneal administration with 90% DMSO as vehicle; format: ADME, organism-based; parameters: dose 100 mg/kg, route intraperitoneal; details: in vivo, ip, read-out: Co; summary of the method: as §2

Compound | IC50 (Thymidine kinase [1]) [nM] | IC50 (Thymidine kinase [2]) [nM] | further results
O=c1[nH]c(Nc2cccc(CC(F)(F)F)c2)nc2nc[nH]c12 | 1000 | 450 | –
O=c1[nH]c(Nc2cccc(C(F)F)c2)nc2nc[nH]c12 | 3900 | 2800 | –
C=CCn1cnc2c(=O)[nH]c(Nc3ccccc3)nc21 | 180 | – | –
O=c1[nH]c(Nc2ccccc2)nc2c1ncn2CC(O)CSCCO (stereo unspecified) | 1600 | 1600 | –
O=C(O)Cn1cnc2c(=O)[nH]c(Nc3ccccc3)nc21 | 9800 | 12400 | –
O=c1[nH]c(Nc2cccc(OC(F)(F)F)c2)nc2nc[nH]c12 | 6300 | 2300 | –
O=c1[nH]c(Nc2cccc(C(Cl)C(F)(F)Cl)c2)nc2nc[nH]c12 (stereo unspecified) | 470 | 650 | –
COCCn1cnc2c(=O)[nH]c(Nc3ccccc3)nc21 | 2700 | 610 | –
O=c1[nH]c(Nc2cccc(C(Cl)=C(Cl)Cl)c2)nc2[nH]cnc12 | 70000 | 70000 | –
O=c1[nH]c(Nc2ccccc2)nc2c1ncn2CC(O)CO (stereo unspecified) | 3500 | 1700 | –
O=C1N=C(Nc2cccc(C(F)(F)F)c2)N=C2C1N=CN2[C@H]1C[C@H](O)[C@@H](CO)O1 (stereo partly specified) | 2000 | 4000 | –
O=C1N=C(Nc2ccccc2)N=C2C1N=CN2[C@H]1C[C@H](O)[C@@H](CO)O1 (stereo partly specified) | – | – | Vd [3]: 0.4 L/kg; half-life [4]: 60 min; concentration (Mus musculus [5]): 174 µM; concentration (Mus musculus [6]): 11.7 µM; half-life [7]: 7.5 min
O=c1[nH]c(Nc2ccccc2)nc2c1ncn2CCO | – | – | Vd [8]: 3.3 L/kg; concentration (Mus musculus [9]): 44.7 µM; half-life [10]: 21 min; half-life [11]: 15 min; concentration (Mus musculus [12]): 100 µM
O=c1[nH]c(Nc2cccc(C(F)(F)F)c2)nc2nc[nH]c12 | – | – | Vd [3]: 3 L/kg; concentration (Mus musculus [5]): 54.2 µM; concentration (Mus musculus [6]): 10.2 µM; half-life [7]: 25 min
O=c1[nH]c(Nc2ccccc2)nc2c1ncn2CCCCO | – | – | Vd [8]: 2.7 L/kg; concentration (Mus musculus [9]): 49.5 µM; half-life [11]: 14 min; concentration (Mus musculus [13]): 30.5 µM
OCCn1cnc2c(O)nc(Nc3cccc(C(F)(F)F)c3)nc21 | 20400 | 4700 | –

From ChEMBL document CHEMBL1128343, “Synthesis, properties, and pharmacokinetic studies of N2-phenylguanine derivatives as inhibitors of herpes simplex virus thymidine kinases” (J Med Chem, 1995)
